Data set [1] is classed as in vivo, human. Particulars: for Mean sirolimus oral clearance: allometrically scaled (0.75, 70 kg). Summed up: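 Oral dosing began at 0.8 mg/m2 twice daily, then adjusted to trough targets of 10 to 15 ng/ml. Concentrations were drawn at 8–14 days, then every 2 weeks (LLOQ 1.0 ng/ml). First-4-week samples (1–3 per patient) fed a Bayesian one-compartment estimator with pediatric neurofibromatosis priors, estimating clearance only. Clearances were scaled allometrically (exponent 0.75, 70 kg), and an Emax fit against age gave CLmatured and Age50.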

The next data set has as its system CYP3A. The format is in vitro ADME, human. As to conditions: ketoconazole at 1 µM; nine individual pediatric liver microsomes aged 1 month to 4 years; mean ± SD. Summed up:
(§1)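 Substrate depletion of the test compound in nine individual pediatric liver microsomes in 100 mM potassium phosphate (pH 7.4) at 37°C, with and without CYP-selective inhibitor (1 µM; ketoconazole for CYP3A, montelukast for CYP2C8). NADPH regenerating system starts the reaction (t=0). Serial aliquots are extracted with methanol/ZnSO4 plus internal standard and analysed by online SPE-LC-MS/MS. kel comes from the log %-remaining vs time slope. % contribution is calculated from kel with and without inhibitor.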
For orientation: Liver microsomes are vesicles of endoplasmic reticulum, rich in cytochrome P450 enzymes.

A further data set deals with T1, CYP2C8 (Homo sapiens, UniProt P10632).
T1 sequence (P10632 1-490): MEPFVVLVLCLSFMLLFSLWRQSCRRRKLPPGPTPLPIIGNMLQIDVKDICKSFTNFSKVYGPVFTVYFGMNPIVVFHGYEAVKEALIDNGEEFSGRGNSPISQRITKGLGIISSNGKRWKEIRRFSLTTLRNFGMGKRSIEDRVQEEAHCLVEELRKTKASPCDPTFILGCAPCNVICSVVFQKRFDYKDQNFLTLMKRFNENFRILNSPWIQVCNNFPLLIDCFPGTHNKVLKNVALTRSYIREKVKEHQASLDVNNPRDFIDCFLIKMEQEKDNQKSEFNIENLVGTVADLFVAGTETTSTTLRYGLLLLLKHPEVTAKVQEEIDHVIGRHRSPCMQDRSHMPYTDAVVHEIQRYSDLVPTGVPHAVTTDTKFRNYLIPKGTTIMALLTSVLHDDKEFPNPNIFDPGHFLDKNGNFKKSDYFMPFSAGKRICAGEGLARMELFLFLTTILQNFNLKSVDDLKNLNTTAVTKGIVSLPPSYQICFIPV
The format is in vitro ADME. Particulars: montelukast at 1 µM; nine individual pediatric liver microsomes aged 1 month to 4 years; mean ± SD. The essentials: as §1

The target of another data set is recombinant CYP3A7 (Homo sapiens, UniProt P24462). The data set can be described thus: Substrate depletion assay with recombinant CYP3A7. The format is in vitro ADME. The essentials:
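Recombinant CYP3A7 (with reductase and cytochrome b5) was brought to 0.4 mg/ml protein with blank microsomes and incubated with sirolimus in 100 mM potassium phosphate, pH 7.4, at 37°C with shaking. NADPH regenerating system started the reaction (t = 0), with aliquots taken at serial times. Sirolimus remaining was measured by on-line SPE–HPLC–MS/MS against an internal standard. The slope of log % remaining versus time was converted to CLint per pmol CYP.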

For data set [2], the system named is P-glycoprotein (MDR1/ABCB1). As to conditions: cited from earlier work.

We go through 1 compound from publication PMC4360665 (CPT: Pharmacometrics & Systems Pharmacology, 2015).

The structures appear in SMILES notation. Several values for one entry are separate records, joined by “and”; a condition that tells them apart may be missing. Identical values can stand only once. Like-named read-outs stand apart in the source and are kept apart here.

recombinant CYP3A7, sequence (P24462 whole entry): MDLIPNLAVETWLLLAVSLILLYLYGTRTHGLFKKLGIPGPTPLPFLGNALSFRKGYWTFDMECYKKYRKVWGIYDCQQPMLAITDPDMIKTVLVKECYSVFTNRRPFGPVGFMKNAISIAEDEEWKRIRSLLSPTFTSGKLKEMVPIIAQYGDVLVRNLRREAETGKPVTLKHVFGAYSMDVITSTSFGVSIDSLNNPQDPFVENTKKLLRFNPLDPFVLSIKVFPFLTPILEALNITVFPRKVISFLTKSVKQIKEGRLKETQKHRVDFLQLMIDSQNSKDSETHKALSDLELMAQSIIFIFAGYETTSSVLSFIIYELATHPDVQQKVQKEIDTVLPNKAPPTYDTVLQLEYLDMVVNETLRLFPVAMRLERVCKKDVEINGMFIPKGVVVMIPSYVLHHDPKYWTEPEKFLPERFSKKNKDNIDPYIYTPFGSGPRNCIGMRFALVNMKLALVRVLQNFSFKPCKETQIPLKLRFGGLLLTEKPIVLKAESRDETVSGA

Turning to `CO[C@H]1C[C@@H]2CC[C@@H](C)[C@@](O)(O2)C(=O)C(=O)N2CCCC[C@H]2C(=O)O[C@H]([C@H](C)C[C@@H]2CC[C@@H](O)[C@H](OC)C2)CC(=O)[C@H](C)/C=C(\C)[C@@H](O)[C@@H](OC)C(=O)[C@H](C)C[C@H](C)/C=C/C=C/C=C/1C` [sirolimus], the “Mean sirolimus oral clearance” value in data set [1] (age group 1 year (≥1, <2), n=5) came to 17 ± 4 L/h; in data set [1] (age group 1–8 months (<1), n=9) it was 11 ± 3 L/h; in data set [1] (age group 2 years (≥2, <3), n=3), 21 ± 3 L/h; in data set [1] (age group 3–18 years (≥3), n=27), 18 ± 6 L/h. The “Observed CLmatured” value in data set [1] (clinical clearance estimates, patients 1 months to 3 years, n = 20, Emax model) is 19.4 ± 2.2 L/h/70 kg. Further, in the data set on CYP3A, the “% of Contribution of CYP3A to sirolimus metabolism” value was 95.8% and 95.8±4.8%. Besides, the “% of Contribution of CYP2C8 to sirolimus metabolism” value at CYP2C8 was “less than 10% and 8.5±4.3%”. Besides, the “fold lower CLint of CYP3A7 than reported CYP3A4 activity” value on recombinant CYP3A7 (CYP3A4 value from ref 17) was 30 fold. The “fold lower CLint of CYP3A7 than reported CYP3A5 activity” value at recombinant CYP3A7 (CYP3A5 value from ref 17) was determined as 13 fold. The “CLint for recombinant CYP3A7” value at recombinant CYP3A7 (substrate depletion, 37°C, pH 7.4) was 0.30 µl/min/pmol CYP protein. The “substrate of P-glycoprotein (MDR1/ABCB1)” value in data set [2] is on record as “substrate”.
